As usually defined, the inhibition is the change of the read-out against control, counted positive when it falls. For orientation: IC50 means the concentration at which inhibition is half-maximal.

Like-named read-outs stand apart in the source and are kept apart here.

In experiment [1] the test system is C. parvum. To be noted: ref Darkin-Rattray et al., 1996; cited from earlier work.
Experiment [2] deals with C. parvum. The class given is cell-based, Cryptosporidium parvum. To be noted: for inhibition at 5 µM: Cryptosporidium parvum, HCT-8, 48 h, read-out: Parasite inhibition (%); for Parasite inhibition (%): C. parvum, 5 μM, HCT-8 cells, compound present from inoculation, 48 h.
The test system of a further experiment is C. parvum HNJ-1 strain. Put plainly: Initial epigenetic library compound screening for C. parvum. The class given is cell-based, Cryptosporidium parvum. To be noted: for inhibition at 5 µM: Cryptosporidium parvum, HCT-8, 48 h, read-out: Parasite inhibition (%) (primary screening); for Parasite inhibition (%) (primary screening): 5 μM, 48 h, HCT-8 cells, vs DMSO, single experiment, single replicate.

Another experiment concerns HCT-8 cells. Put plainly: Cytotoxicity to HCT-8 cells. The class given is cell-based, human. To be noted: read-out: Host cell IC50.
Experiment [3] relates to acetylated histone H3K9 of C. parvum sporozoites. Put plainly: Acetylated histone in extracellular parasites. The class given is cell-based, Cryptosporidium parvum. To be noted: Fig. 4A, 10 μM, incubation 30 min.
The subject of experiment [4] is C. parvum. Put plainly: C. parvum growth when compound is added after invasion of host cells. The class given is cell-based, Cryptosporidium parvum. To be noted: 5 μM added after 3 h invasion, further 45 h, compared with DMSO control. In short, it runs like this:
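HCT-8 cells (2 × 10^4/well) grown 24 h, infected with 5 × 10^4 HNJ-1 oocysts in RPMI-1640 for 3 h; test compound (5 μM) or DMSO then added for 45 h; nitazoxanide 5 μM as control. Methanol-fixed, BSA-blocked, Sporo-Glo stained; 42 fields/well imaged at 20×, parasites and nuclei counted automatically; relative to DMSO. Triplicate wells, three independent experiments.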

The subject of experiment [5] is C. parvum. To be noted: 100 or 200 mg/kg; ref Theodos et al., 1998; cited from earlier work.
For experiment [6], the system named is C. parvum. The settings on record: read-out: IC50 against C. parvum, ref Bessoff et al., 2013, cited from earlier work.
The next experiment deals with T. gondii RH-2F. Put plainly: T. gondii growth assay. The class given is cell-based, Toxoplasma gondii. The settings on record: 5 μM, positive control, HFF cells, 48 h.

Take `CCC(=O)CCCCC[C@@H]1NC(=O)[C@H]2CCCCN2C(=O)[C@H]([C@@H](C)CC)NC(=O)[C@H](Cc2cn(OC)c3ccccc23)NC1=O` [Apicidin]: in the experiment on C. parvum [1], the “minimum concentration at which all C. parvum growth was inhibited” value was 45 µM. Moreover, the inhibition at 5 µM with C. parvum [2] was found to be 83.5 ± 1.4%; in the experiment with C. parvum HNJ-1 strain, 83%. In the experiment with HCT-8 cells (Homo sapiens, HCT-8, 48 h), the IC50 was 1.5 ± 0.1 µM.
Regarding `O=C1c2ccccc2C(=O)c2c(NCCc3ccc(O)cc3)ccc(NCCc3ccc(O)cc3)c21` [BML-266], the “Parasite inhibition (%)” value in the experiment on C. parvum [2] is recorded as 64.7 ± 3.9%. Also, the “Parasite inhibition (%) (primary screening)” value in the experiment on C. parvum HNJ-1 strain is 97%. The IC50 in the experiment on HCT-8 cells (HCT-8 cells, 48 h) amounted to 51.2 ± 0.6 µM.
For `CC(=O)Nc1ccc(C(=O)Nc2ccccc2N)cc1` [CI-994], the “Parasite inhibition (%)” value with C. parvum [2] is recorded as “no effect on growth inhibition”. Also, the inhibition at 5 µM is -15.7 ± 8.4% in the experiment with C. parvum [2] and 88% with C. parvum HNJ-1 strain. Besides, in the experiment on HCT-8 cells (Homo sapiens, HCT-8, 48 h), the IC50 was 24.6 ± 2.4 µM.
Regarding `CN(C)c1ccc(C(=O)NCCCCCCC(=O)NO)cc1` [M-344], the “Parasite inhibition (%)” value with C. parvum [2] amounted to 71.3 ± 1.7%. For the same molecule, the “Parasite inhibition (%) (primary screening)” value with C. parvum HNJ-1 strain is recorded as 71%. The IC50 in the experiment with HCT-8 cells (HCT-8 cells, 48 h) was determined as 2.3 ± 0.2 µM.
Turning to `O=Nc1ccc(O)c2ncccc12` [NSC-3852], the “Parasite inhibition (%)” value in the experiment on C. parvum [2] turned out to be 64.4 ± 0.4%. The “Parasite inhibition (%) (primary screening)” value in the experiment with C. parvum HNJ-1 strain was 88%. Further, the IC50 in the experiment on HCT-8 cells (HCT-8 cells, 48 h) was determined as 36.7 ± 1 µM.
On to `O=C(/C=C/C#Cc1cccc(NS(=O)(=O)c2ccccc2)c1)NO` [Oxamflatin], for which the inhibition at 5 µM was 49.8 ± 4% in the experiment on C. parvum [2] and 100% with C. parvum HNJ-1 strain. The IC50 in the experiment with HCT-8 cells (Homo sapiens, HCT-8, 48 h) stood at 2.5 ± 0.1 µM.
Consider `O=C(CCCCCN1C(=O)c2cccc3cccc(c23)C1=O)NO` [Scriptaid], for which, in the experiment on C. parvum [2], the “Parasite inhibition (%)” value is on record as “did not inhibit the growth” and the inhibition at 5 µM amounted to 4 ± 5.7%. Besides, the inhibition at 5 µM in the experiment with C. parvum HNJ-1 strain stood at 10%. Also, in the experiment with HCT-8 cells (Homo sapiens, HCT-8, 48 h), the IC50 is 11.9 ± 1.3 µM.
As for `CC(/C=C/C(=O)NO)=C\[C@@H](C)C(=O)c1ccc(N(C)C)cc1` [TrichostatinA], in the experiment with C. parvum [2], the “Parasite inhibition (%)” value is listed as 75.7 ± 0.8%. Besides, the “Parasite inhibition (%) (primary screening)” value with C. parvum HNJ-1 strain turned out to be 76%. The IC50 in the experiment with HCT-8 cells (HCT-8 cells, 48 h) amounted to 1.6 ± 0.1 µM.
`CC(=O)Oc1ccccc1C(=O)Nc1ncc([N+](=O)[O-])s1` [nitazoxanide]: the “Density of bands of H3K9Ac/H3 normalized by the loading control” value in experiment [3] is given as “increased”. Further, in the experiment with C. parvum [4], the “relative number of C. parvum” value is given as 44.9 ± 7.3%. Besides, the “reduction of the parasite in C. parvum-infected SCID mice” value in the experiment with C. parvum [5] is listed as “ineffective”. The figures for the IC50 in the experiment on C. parvum [6] and in the experiment on C. parvum [6] (listed as Nitazoxanide) were 3.7 µM and roughly 3.7 µM, respectively.
On to `CCc1nc(N)nc(N)c1-c1ccc(Cl)cc1` [pyrimethamine], for which, in the experiment on T. gondii RH-2F, the “growth of T. gondii” value is “completely inhibited”.

Source of the values: article PMC7593347 (International Journal for Parasitology: Drugs and Drug …, 2020).
